ChEMBL document CHEMBL1137338, “Effects of substitution on 9-(3-bromo-4-fluorophenyl)-5,9-dihydro-3H,4H-2,6-dioxa-4- azacyclopenta[b]naphthalene-1,8-dione, a dihydropyridine ATP-sensitive potassium channel opener” (J Med Chem, 2006)

What was measured:
[1] = molecular target: T1, Sulfonylurea receptor 2, Kir6.2 (Homo sapiens, UniProt O60706+Q14654); assay: Activity against pig bladder KATP channel opening assessed as ability to relax spontaneous bladder contraction; assay type: functional, Sus scrofa; conditions: target entry is the homologue from another species
T1 sequence (Q14654 whole entry): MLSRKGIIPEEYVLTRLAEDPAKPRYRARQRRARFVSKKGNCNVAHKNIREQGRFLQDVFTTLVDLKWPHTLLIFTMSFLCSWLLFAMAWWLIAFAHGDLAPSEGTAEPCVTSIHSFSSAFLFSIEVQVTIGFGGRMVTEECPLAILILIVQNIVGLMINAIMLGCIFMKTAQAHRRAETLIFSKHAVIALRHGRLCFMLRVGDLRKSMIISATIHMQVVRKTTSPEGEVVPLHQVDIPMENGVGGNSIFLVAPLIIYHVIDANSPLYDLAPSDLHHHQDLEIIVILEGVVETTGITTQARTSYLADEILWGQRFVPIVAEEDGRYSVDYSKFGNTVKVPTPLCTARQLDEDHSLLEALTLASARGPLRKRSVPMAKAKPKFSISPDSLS
T1 sequence (O60706 whole entry): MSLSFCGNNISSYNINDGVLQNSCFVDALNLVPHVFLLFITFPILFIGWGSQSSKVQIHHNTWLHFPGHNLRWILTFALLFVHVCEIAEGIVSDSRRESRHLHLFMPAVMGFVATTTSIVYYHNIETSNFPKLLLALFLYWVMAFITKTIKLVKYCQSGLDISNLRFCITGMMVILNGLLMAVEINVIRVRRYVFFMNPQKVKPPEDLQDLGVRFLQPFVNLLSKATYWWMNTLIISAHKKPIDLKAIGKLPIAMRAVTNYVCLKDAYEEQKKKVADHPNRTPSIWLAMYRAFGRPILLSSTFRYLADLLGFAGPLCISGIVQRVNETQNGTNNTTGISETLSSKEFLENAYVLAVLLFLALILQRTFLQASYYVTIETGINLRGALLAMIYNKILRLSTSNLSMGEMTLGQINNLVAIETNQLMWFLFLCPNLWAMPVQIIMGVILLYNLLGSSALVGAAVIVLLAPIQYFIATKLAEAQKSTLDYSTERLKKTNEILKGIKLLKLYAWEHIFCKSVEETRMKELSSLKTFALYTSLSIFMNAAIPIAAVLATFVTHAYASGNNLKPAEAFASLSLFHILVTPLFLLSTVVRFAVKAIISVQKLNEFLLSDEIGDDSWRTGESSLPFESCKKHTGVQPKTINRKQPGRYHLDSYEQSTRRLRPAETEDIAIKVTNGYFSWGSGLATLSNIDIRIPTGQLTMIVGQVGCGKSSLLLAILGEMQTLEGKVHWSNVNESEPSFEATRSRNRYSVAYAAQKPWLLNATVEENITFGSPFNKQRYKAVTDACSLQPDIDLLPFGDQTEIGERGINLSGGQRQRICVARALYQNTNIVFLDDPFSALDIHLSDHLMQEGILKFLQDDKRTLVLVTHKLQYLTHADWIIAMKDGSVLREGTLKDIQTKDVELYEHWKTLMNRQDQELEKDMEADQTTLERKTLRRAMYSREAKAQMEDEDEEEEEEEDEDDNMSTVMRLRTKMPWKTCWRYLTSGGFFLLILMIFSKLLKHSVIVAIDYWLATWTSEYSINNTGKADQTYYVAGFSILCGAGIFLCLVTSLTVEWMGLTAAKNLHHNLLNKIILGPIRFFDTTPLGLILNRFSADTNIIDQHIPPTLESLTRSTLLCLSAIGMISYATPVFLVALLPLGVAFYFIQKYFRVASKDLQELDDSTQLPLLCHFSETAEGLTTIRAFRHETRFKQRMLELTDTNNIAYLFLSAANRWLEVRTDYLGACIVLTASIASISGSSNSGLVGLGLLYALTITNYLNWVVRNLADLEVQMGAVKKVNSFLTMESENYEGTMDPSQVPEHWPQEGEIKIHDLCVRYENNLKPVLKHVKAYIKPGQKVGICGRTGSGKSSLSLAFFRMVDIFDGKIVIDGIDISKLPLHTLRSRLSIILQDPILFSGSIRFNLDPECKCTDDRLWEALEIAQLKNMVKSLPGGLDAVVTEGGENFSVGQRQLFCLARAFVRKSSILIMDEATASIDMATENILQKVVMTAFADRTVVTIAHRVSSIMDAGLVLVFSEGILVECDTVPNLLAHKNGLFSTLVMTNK
Method in brief: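 Spontaneously contracting detrusor strips were taken from near the trigonal region of Landrace pig bladder. Increasing concentrations of test agent were applied, and the reduction in area under the curve (AUC) of the spontaneous contractions was measured.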

[2] = molecular target: T1, Sulfonylurea receptor 2, Kir6.2; assay: (§1) Activity against pig bladder KATP channel opening assessed as ability to relax field-stimulated pig detrusor; assay type: functional, Sus scrofa; conditions: target entry is the homologue from another species
[3] = molecular target: T1, Sulfonylurea receptor 2, Kir6.2; assay: (§2) Ability to open human urinary bladder Kir6.2 channel containing SUR2B in Ltk cells by FLIPR assay; assay type: functional, cell-based
Method in brief: (§3)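 Ltk- cells stably transfected with the Kir6.2/SUR2B exon 17- splice variant. Membrane potential was followed with DiBAC dye in a 96-well cell-based kinetic fluorescence (FLIPR) assay. The highest concentration tested was 10 µM. Each compound's maximal fluorescence response was expressed as % of the response to the reference opener.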

[4] = molecular target: T2, Sulfonylurea receptor 2, Kir6.2 (Homo sapiens) (UniProt Q14654+O60706); assay: Activity against pig bladder KATP channel opening assessed as ability to relax field-stimulated pig detrusor relative to P1075; assay type: functional; conditions: Sus scrofa; target entry is the homologue from another species
[5] = molecular target: T2, Sulfonylurea receptor 2, Kir6.2 (Homo sapiens); assay: Activity against pig bladder KATP channel opening assessed as ability to relax spontaneous bladder contraction relative to P1075; assay type: functional; conditions: Sus scrofa; target entry is the homologue from another species
[6] = molecular target: T2, Sulfonylurea receptor 2, Kir6.2 (Homo sapiens); assay: Ability to open human urinary bladder Kir6.2 containing SUR2B in Ltk cells by FLIPR assay relative to P1075; assay type: functional, cell-based; method in brief: as §3
[7] = molecular target: T2, Sulfonylurea receptor 2, Kir6.2 (Homo sapiens); assay: as §1; assay type: functional; conditions: Sus scrofa; filed as agonist; target entry is the homologue from another species
[8] = molecular target: T2, Sulfonylurea receptor 2, Kir6.2 (Homo sapiens); assay: as §2; assay type: functional, cell-based; conditions: filed as partial agonist; method in brief: as §3
[9] = tested on: Rattus norvegicus; assay: Activity against volume-induced reflex neurogenic bladder contraction in urethral ligated rat measured as reduction in AUC at 0.3 umol/kg, iv; assay type: functional, Urinary bladder; set-up: scale not given: the % may be the effect or the level left
[10] = tested on: Rattus norvegicus; assay: Activity against volume-induced reflex neurogenic bladder contraction in urethral ligated rat measured as reduction in AUC at 1 umol/kg, iv; assay type: functional, Urinary bladder; set-up: scale not given: the % may be the effect or the level left
[11] = tested on: Rattus norvegicus; assay: Activity against volume-induced reflex neurogenic bladder contraction in urethral ligated rat measured as reduction in AUC at 3 umol/kg, iv; assay type: functional, Urinary bladder; set-up: scale not given: the % may be the effect or the level left
[12] = tested on: Rattus norvegicus; assay: Activity against spontaneous myogenic bladder contraction in partial outlet obstructed rat measured as reduction in AUC at 0.1 umol/kg, iv; assay type: functional; set-up: scale not given: the % may be the effect or the level left
[13] = tested on: Rattus norvegicus; assay: Activity against spontaneous myogenic bladder contraction in partial outlet obstructed rat measured as reduction in AUC at 0.03 umol/kg, iv; assay type: functional; set-up: scale not given: the % may be the effect or the level left
[14] = tested on: Rattus norvegicus; assay: Activity against spontaneous myogenic bladder contraction in partial outlet obstructed rat measured as reduction in AUC at 0.3 umol/kg, iv; assay type: functional; set-up: scale not given: the % may be the effect or the level left
[15] = tested on: Rattus norvegicus; assay: Activity against spontaneous myogenic bladder contraction in partial outlet obstructed rat measured as reduction in AUC at 1 umol/kg, iv; assay type: functional; set-up: scale not given: the % may be the effect or the level left
[16] = tested on: Rattus norvegicus; assay: Activity against volume-induced reflex neurogenic bladder contraction in urethral ligated rat measured as reduction in MAP at 0.3 umol/kg, iv; assay type: functional, Urinary bladder; set-up: scale not given: the % may be the effect or the level left
[17] = tested on: Rattus norvegicus; assay: Activity against volume-induced reflex neurogenic bladder contraction in urethral ligated rat measured as reduction in MAP at 1 umol/kg, iv; assay type: functional, Urinary bladder; set-up: scale not given: the % may be the effect or the level left
[18] = tested on: Rattus norvegicus; assay: Activity against volume-induced reflex neurogenic bladder contraction in urethral ligated rat measured as reduction in MAP at 3 umol/kg, iv; assay type: functional, Urinary bladder; set-up: scale not given: the % may be the effect or the level left
[19] = tested on: Rattus norvegicus; assay: Activity against spontaneous myogenic bladder contraction in partial outlet obstructed rat measured as reduction in MAP at 0.1 umol/kg, iv; assay type: functional; set-up: scale not given: the % may be the effect or the level left
[20] = tested on: Rattus norvegicus; assay: Activity against spontaneous myogenic bladder contraction in partial outlet obstructed rat measured as reduction in MAP at 0.03 umol/kg, iv; assay type: functional; set-up: scale not given: the % may be the effect or the level left
[21] = tested on: Rattus norvegicus; assay: Activity against spontaneous myogenic bladder contraction in partial outlet obstructed rat measured as reduction in MAP at 0.3 umol/kg, iv; assay type: functional; set-up: scale not given: the % may be the effect or the level left
[22] = tested on: Rattus norvegicus; assay: Activity against spontaneous myogenic bladder contraction in partial outlet obstructed rat measured as reduction in MAP at 1 umol/kg, iv; assay type: functional; set-up: scale not given: the % may be the effect or the level left

| Structure (SMILES) | EC50 [2] [nM] | EC50 [3] [nM] | Efficacy [4] [%] | Efficacy [5] [%] | Efficacy [6] [%] | Activity [8] | other results |
| --- | --- | --- | --- | --- | --- | --- | --- |
| CCC(C)(C)NC(=NC#N)Nc1cccnc1 | 85.1 | 52.5 |  |  |  |  | EC50 [1]: 21.9 nM |
| CCc1cc(C#N)ccc1Nc1c(N[C@H](C)C(C)(C)C)c(=O)c1=O | 676 | 2340 | 94 | 100 | 71 |  | EC50 [1]: 102 nM |
| CCC(C)(C)/N=C(\NC#N)Nc1cccnc1 |  |  | 99 | 100 | 101 |  |  |
| C[C@](O)(C(=O)Nc1ccc(C(=O)c2ccccc2)cc1)C(F)(F)F |  |  | 99 | 100 | 100 |  |  |
| CCC[C@H]1OC(O)=C2C1=NC1=C(C(=O)COC1)[C@H]2c1ccc(F)c(Br)c1 (racemic) |  |  | 90 |  | 36 | Partial agonist | Activity [7]: Agonist |
| CC[C@H]1OC(O)=C2C1=NC1=C(C(=O)COC1)[C@H]2c1ccc(F)c(Br)c1 (racemic) |  |  | 88 |  | 40 | Partial agonist | Activity [7]: Agonist |
| CC[C@H]1OCC(O)=C2C1=NC1=C(C(=O)COC1)[C@H]2c1ccc(Cl)c(Cl)c1 (racemic) |  |  |  |  | 58 | Partial agonist |  |
| CC[C@H]1OCC(O)=C2C1=NC1=C(C(=O)COC1)[C@H]2c1ccc(F)c(Br)c1 (racemic) |  |  |  |  | 30 | Partial agonist |  |
| CC[C@H]1OCC(O)=C2C1=NC1=C(C(=O)COC1)[C@H]2c1ccc(F)c(Cl)c1 (racemic) |  |  |  |  | 30 | Partial agonist |  |
| CC(C)C[C@@H]1OC(O)=C2C1=NC1=C(C(=O)COC1)[C@H]2c1ccc(F)c(Br)c1 (relative stereo) | 129 | 27.5 | 74 |  | 83 |  |  |
| CC[C@H]1OC(O)=C2C1=NC1=C(C(=O)CSC1)[C@H]2c1ccc(F)c(Br)c1 (relative stereo) |  |  | 100 |  | 15 | Partial agonist | Activity [7]: Agonist |
| CC1(C)Oc2ccc(C#N)cc2[C@H](N2CCCC2=O)[C@H]1O (single isomer, unassigned) |  |  | 99 | 100 | 83 |  |  |
| O=C1COCC2=C1C(c1ccc(F)c(Br)c1)C1=C(O)OCC1=N2 (stereo in doubt; 6b) [listing 1 of 2 here] | 214 | 37.2 |  |  |  |  | EC50 [1]: 0.676 nM |
| O=C1COCC2=C1C(c1ccc(F)c(Br)c1)C1=C(O)OCC1=N2 (stereo in doubt; 6b) [listing 2 of 2 here] |  |  | 88 | 100 | 101 |  |  |
| C[C@@H]1OCC2=C(C1=O)[C@@H](c1ccc(F)c(Br)c1)C1=C(O)OCC1=N2 (stereo in doubt; 7a) |  |  |  |  | 17 | Partial agonist |  |
| C[C@@H]1OCC2=C(C1=O)[C@H](c1ccc(F)c(Br)c1)C1=C(O)OCC1=N2 (stereo in doubt; 8a) |  |  |  |  | 15 | Partial agonist |  |

| Structure (SMILES) | EC50 [2] [nM] | EC50 [3] [nM] | Efficacy [4] [%] | Efficacy [5] [%] | Efficacy [6] [%] | Activity [8] | other results |
| --- | --- | --- | --- | --- | --- | --- | --- |
| C[C@@H]1OCC2=C(C1=O)[C@H](c1ccc(F)c(Br)c1)C1=C(O)OCC1=N2 (stereo in doubt; 8b) |  |  |  |  | 16 | Partial agonist |  |
| CC[C@H]1OC(O)=C2C1=NC1=C(C(=O)COC1)[C@H]2c1ccc(F)c(Br)c1 (stereo in doubt; 21b) [listing 1 of 2 here] | 282 | 170 |  |  |  |  | EC50 [1]: 19.1 nM |
| CC[C@H]1OC(O)=C2C1=NC1=C(C(=O)COC1)[C@H]2c1ccc(F)c(Br)c1 (stereo in doubt; 21b) [listing 2 of 2 here] |  |  | 77 | 96 | 46 | Partial agonist |  |
| CCC[C@H]1OC(O)=C2C1=NC1=C(C(=O)COC1)[C@H]2c1ccc(F)c(Br)c1 (stereo in doubt; 23b) [listing 1 of 2 here] | 513 | 27.5 |  |  |  |  | Activity [9]: 16%; Activity [10]: 31.9%; Activity [11]: 37.4%; Activity [12]: 19.1%; Activity [13]: 4.2%; Activity [14]: 46.7%; Activity [15]: 93.1%; Activity [16]: 22.6%; Activity [17]: 43.8%; Activity [18]: 49.7%; Activity [19]: 9.6%; Activity [20]: 5.1%; Activity [21]: 23.6%; Activity [22]: 40.7%; EC50 [1]: 28.8 nM |
| CCC[C@H]1OC(O)=C2C1=NC1=C(C(=O)COC1)[C@H]2c1ccc(F)c(Br)c1 (stereo in doubt; 23b) [listing 2 of 2 here] |  |  | 34 | 99 | 45 | Partial agonist |  |
| CCCC[C@H]1OC(O)=C2C1=NC1=C(C(=O)COC1)[C@H]2c1ccc(F)c(Br)c1 (stereo in doubt; 29b) [listing 1 of 2 here] | 1660 | 851 |  |  |  |  | EC50 [1]: 331 nM |
| CCCC[C@H]1OC(O)=C2C1=NC1=C(C(=O)COC1)[C@H]2c1ccc(F)c(Br)c1 (stereo in doubt; 29b) [listing 2 of 2 here] |  |  | 51 | 100 | 68 |  |  |
| CC[C@H]1OC(O)=C2C1=NC1=C(C(=O)C(C)(C)OC1)[C@H]2c1ccc(F)c(Br)c1 (stereo in doubt; 36b) |  |  |  |  | 34 | Partial agonist |  |
| CCC[C@H]1OC(O)=C2C1=NC1=C(C(=O)COC1)[C@H]2c1ccc(F)c(Cl)c1 (stereo in doubt; 39b) |  |  | 66 |  | 39 | Partial agonist |  |
| CC[C@H]1OCC(O)=C2C1=NC1=C(C(=O)COC1)[C@H]2c1ccc(F)c(Br)c1 (stereo in doubt; 71a) [listing 1 of 2 here] | 2040 | 170 |  |  |  |  | EC50 [1]: 129 nM |
| CC[C@H]1OCC(O)=C2C1=NC1=C(C(=O)COC1)[C@H]2c1ccc(F)c(Br)c1 (stereo in doubt; 71a) [listing 2 of 2 here] |  |  | 54 | 98 | 40 | Partial agonist |  |
| CC[C@H]1OCC(O)=C2C1=NC1=C(C(=O)COC1)[C@H]2c1ccc(Cl)c(Cl)c1 (stereo in doubt; 74b) [listing 1 of 2 here] | 2290 | 170 |  |  |  |  | EC50 [1]: 55 nM |
| CC[C@H]1OCC(O)=C2C1=NC1=C(C(=O)COC1)[C@H]2c1ccc(Cl)c(Cl)c1 (stereo in doubt; 74b) [listing 2 of 2 here] |  |  | 41 | 92 | 57 | Partial agonist |  |
| CC[C@H]1OCC(O)=C2C1=NC1=C(C(=O)COC1)[C@H]2c1ccc(Br)c(Cl)c1 (stereo in doubt; 76b) [listing 1 of 2 here] | 13500 | 245 |  |  |  |  | EC50 [1]: 245 nM |
| CC[C@H]1OCC(O)=C2C1=NC1=C(C(=O)COC1)[C@H]2c1ccc(Br)c(Cl)c1 (stereo in doubt; 76b) [listing 2 of 2 here] |  |  | 38 | 97 | 37 | Partial agonist |  |
